NF-kB expr up: NF-kB expression increase, human neuronal cells | NF-kB reporter expression; stronger effect = higher value | hit rate 1.6% among 190,000 | fold change at 12.5 µM; in the data active = fold change above about 3.3
FLuc stim CS: firefly luciferase counter-screen for stimulation assays; ATPlite luciferase biochemical, luminescence, 10 min; 0 = ATP-free wells, 1 = DMSO control; 200,000 tested, under 10 active; P08659; AID 1027; activation factor at 10 µM;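 active = luciferase activation factor, scaled between plate controls, of at least 2 with compound at 10 µM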
Target sequence (P08659 whole entry, looked up): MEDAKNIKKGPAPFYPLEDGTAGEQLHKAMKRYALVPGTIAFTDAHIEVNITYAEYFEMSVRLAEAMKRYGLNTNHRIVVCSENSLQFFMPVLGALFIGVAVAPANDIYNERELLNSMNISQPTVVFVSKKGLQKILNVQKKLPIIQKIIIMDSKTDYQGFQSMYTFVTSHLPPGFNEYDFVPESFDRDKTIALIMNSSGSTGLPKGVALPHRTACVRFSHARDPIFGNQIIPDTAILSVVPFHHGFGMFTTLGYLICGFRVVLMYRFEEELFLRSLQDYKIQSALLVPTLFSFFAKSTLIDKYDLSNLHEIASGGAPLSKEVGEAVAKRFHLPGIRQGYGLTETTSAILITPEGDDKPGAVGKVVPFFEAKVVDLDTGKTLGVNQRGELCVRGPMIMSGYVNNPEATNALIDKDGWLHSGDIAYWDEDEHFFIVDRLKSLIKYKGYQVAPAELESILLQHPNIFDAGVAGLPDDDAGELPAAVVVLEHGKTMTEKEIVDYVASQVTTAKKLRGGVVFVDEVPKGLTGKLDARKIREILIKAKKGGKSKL
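test system = cell-free luciferase reagent | medium = PBS as buffer for the ATP substrate | dosing = test compounds dosed from 2 mM stocks in 100% DMSO | incubation = 10 min at ambient temperature | detection = luminescence measurement of luciferase light output | benchmarks = low control with PBS replacing ATP, high control enzyme plus ATP without compound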
STAT1 act: increases IFN-gamma driven STAT1 reporter signal | AID 932 | NIH 3T3 STAT1-luciferase reporter, luminescence; 100% = IFN-gamma alone, no compound | activation (% of control), % at 5.5 µM | hit rate 2.6% among 200,000;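 active = activation above the screen-wide mean activation plus 3 SD, cut at about 130% in these data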;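 also: raw ratio to IFN-gamma control signal so 100% means no change and 0% no light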
APP 5'UTR act: APP 5'UTR luciferase reporter activation | SH-SY5Y APP 5'UTR luciferase reporter, luminescence; zero percent = DMSO vehicle wells | activation, % at 2 µM | hit rate 1% among 190,000 | AID 1276;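 active = activation above a set limit, based on mean plus 3 SD of controls, cut at about 140% in these data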
FLuc inh counter: counter-screen for luciferase assay inhibitors: firefly luciferase inhibition; P08659; ATPLite firefly luciferase biochemical luminescence, 10 min; inhibition, % at 10 µM; hit rate 1.5% among 200,000; AID 1006;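 active = inhibition above about 50% when tested at 10 µM, limit read from the data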
* = called active by the depositor; . = not tested or not shown. Compounds with a hit are over-represented: about 4.1% of the library has one in this group of screens.

SMILES	NF-kB expr up	FLuc stim CS	STAT1 act	APP 5'UTR act	FLuc inh counter
CCNC(=S)N1CCc2ccccc2C1	1.2	1	100	13	1
CC1CCN(C(=O)CSc2nc3ccccc3s2)CC1	2.8	1	132*	94	4
CCNC(=S)Nc1ccc(-c2nc3ccccc3[nH]2)cc1	2.6	0.5	132*	110	51*
CCOC(=O)c1cccc(C(=O)Nc2nc3ccc(OC)cc3s2)n1	1.3	0.1	113	29	91*
CCn1c(C)nc2cc(C(=O)N/N=C/c3cccc(O)c3O)ccc21	2.6	0.3	117	-26	66*
CN(C)c1ccc(/C=C/c2nc3ccccc3s2)cc1	0.6	0.1	17	14	93*
COc1ccc(OC)c(CCNC(=O)C2CCN(c3nnc(-n4cccc4)s3)CC2)c1	1.2	1	98	8	-1
Oc1c(C=Nc2cccnc2)sc2ccccc12	0.96	0.3	97	17	70*
C/C(=N\OC(=O)c1ccccc1F)c1nccs1	1.1	0.2	94	-18	85*
c1csc(-c2noc(COc3ccc4c(c3)CCCC4)n2)c1	4.4*	0.9	132*	126	5
COc1cc(/C=N/N(C)c2ccccc2)cc(Cl)c1O	1.7	1	97	29	3
Cc1ccc(C(=O)CSC2=C(C#N)C(c3ccco3)C3=C(CCCC3=O)N2)cc1 (stereo unspecified)	1.6	1	103	-46	0
C/C(=N\NC(=O)c1ccn(C)n1)c1ccc(NC(=O)C2CCCC2)cc1	0.99	1	135*	8	-5
CN(C)S(=O)(=O)c1cccc(C(=O)Nc2ccccc2)c1	1.3	1	106	0	4
Brc1ccc(-c2csc(NC3=NCCCCC3)n2)cc1	1.7	1	134*	36	-4
CCN(CC)S(=O)(=O)c1cc(OC)c(C)cc1C	1.1	1	95	9	-3
O=[N+]([O-])c1cccc(N/N=C/c2cccc(O)c2O)c1	2.5	0.9	108	-35	11
CCOC(=O)N1CCN(C(=O)c2cc(-c3ccc(OCC)cc3)nc3ccccc23)CC1	3.3*	0.1	146*	-78	92*
C#CCN1C(=O)S/C(=C\c2ccc(N3CCOCC3)cc2C)C1=O	1.6	0.8	132*	74	17
Cc1ccc(C(=O)Cn2nnc3ccccc32)cc1	3.3*	0.8	119	104	17
CN(CC(=O)Nc1cc([N+](=O)[O-])ccc1Cl)Cc1ccc(Br)cc1	0.89	1	107	8	0
O=C(Nc1ccc(NC(=S)NC(=O)c2cccs2)cc1)c1ccco1	1	1.1	100	3	-6
C/C(=N\OC(=O)c1cccc(C(F)(F)F)c1)c1sc(-c2ccccc2)nc1C	4*	1	96	11	-3
Nc1nnc(-c2ccc(F)cc2)s1	1.2	1	103	7	1
Cc1cc(Br)cc2c1NC(=O)C2(c1c(C)n(C)n(-c2ccccc2)c1=O)c1c(C)n(C)n(-c2ccccc2)c1=O	1	1.1	103	-20	-5
SMILES	NF-kB expr up	FLuc stim CS	STAT1 act	APP 5'UTR act	FLuc inh counter
Cc1c(C(=O)Nc2nnc(C(F)(F)F)s2)oc2ccccc12	1.6	0.8	.	.	18
Cc1ccc(CN=c2c([N+](=O)[O-])nn(-c3ccc(Cl)cc3)n2O)cc1	1.2	1	140*	11	4
O=C1NC(=O)/C(=C/c2ccc(O)cc2)S1	1.9	0.7	130*	17	27
O=C(/C=C/c1cccs1)c1ccc(Br)cc1	2.3	0.4	105	10	61*
N#C/C(=C\c1ccc(N2CCOCC2)o1)C(=O)Nc1ccc(O)cc1	2.1	0.5	125	22	50*
COc1ccc(/C=C2\SC(=N)N(c3nccs3)C2=O)cc1OC	1.2	0.2	97	-22	77*
COC(=O)Nc1ccc(S(=O)(=O)N2CCN(C)CC2)cc1	0.96	1.1	101	-1	-5
CCCC1CCC(C(=O)n2nc(N)c3cc4ccc(OC)cc4nc32)CC1 (stereo unspecified)	1.1	1.1	105	5	-11
Cc1nnc(NC(=O)c2ccc3ccccc3n2)s1	2.1	0.6	138*	40	36
CCCSc1nsc(NC(=O)c2cccnc2OCC)n1	1.4	1	111	-2	0
O=C(CCc1nc2ccccc2s1)Nc1ccccc1	0.97	1	96	-1	-2
CC(C)OC(=O)CSc1nc2c(cc1C#N)CCCCC2	1.4	1	106	93	-1
COc1ccc(-c2noc(CSc3ccccc3)n2)cc1OC	2.3	1	130*	54	0
C/C(=C\C(=O)Nc1nccs1)c1ccccc1	2.6	0.6	144*	50	43
O=C(c1ccccc1)n1nnc2ccccc21	0.88	1	102	.	3
Brc1ccccc1-c1nc(-c2ccccc2)no1	9.5*	0.3	147*	180*	73*
CNc1nnc(-c2ccc(N(C)C)cc2)s1	4.7*	0.1	87	115	92*
CCOc1cccc(CN2CCCC(CCC(=O)NCc3ccccc3F)C2)c1O (stereo unspecified)	1.4	1.1	99	10	-9
O=C(Nc1ccc(NC(=O)C2CC2)nc1)c1cccs1	1.2	0.9	117	31	6
Cc1ccc(-c2cc(C(=O)N3CCN(C(=O)c4ccco4)CC3)no2)cc1	0.96	0.9	106	8	5
Cc1c(/C=C/C(=O)c2ccccc2)cnn1C	2.6	0.6	107	81	42
O=C(/C=C/c1ccc(N2CCCCC2)c([N+](=O)[O-])c1)c1ccc(O)cc1	3.8*	0.8	143*	121	21
O=C(NNC1=C(C(=O)C(F)(F)F)CCC1)c1cccc(Cl)c1	1.4	1.1	111	8	-5
c1ccc(COc2ccc(OCCCn3cncn3)cc2)cc1	5.3*	0.5	114	136*	46
Cc1nc2cc(NC(=O)Nc3ccccc3Cl)ccc2n1C	3.9*	0.1	62	193*	91*
SMILES	NF-kB expr up	FLuc stim CS	STAT1 act	APP 5'UTR act	FLuc inh counter
CCN1CCN(CC(=O)N2CCCC(C(=O)c3ccc(Oc4ccccc4)cc3)C2)CC1 (stereo unspecified)	0.98	1	96	-18	-1
Cc1ccc(OC(=O)c2cc(=O)c3ccccc3o2)cc1	1.1	0.5	105	6	45
Cc1ccc(/C(N)=N/OC(=O)CCC2CCCC2)cc1	1.3	0.9	106	23	5
O=c1cc(-c2ccccc2)nc2nc(-c3ccco3)[nH]n12	1.2	0.3	91	11	72*
Cc1ccc(OCc2ccc(C(=O)N3CCOCC3)cc2)cc1C	1.8	0.9	142*	.	9
CCn1c(SCC(=O)Nc2ccc(-c3nc4ccc(C)cc4s3)cc2)nnc1-c1ccccc1	1.6	1	132*	110	4
O=C(Oc1ccccc1OC(=O)N1CCOCC1)N1CCOCC1	1.2	1	105	-1	-1
